Legend:
Format in all cases: ADME, organism-based
[1] = AUC in rat at 0.5 mg/kg, iv; parameters: dose 0.5 mg/kg, route intravenous; conditions: plasma
In short: (§1)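 Rats given 0.5 mg/kg iv and 10 mg/kg po. The iv plasma values are the mean from three rats; the po plasma values come from a single rat.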

[2] = AUC in rat at 10 mg/kg, po; parameters: dose 10 mg/kg, route oral; conditions: plasma; in short: as §1
[3] = Oral bioavailability in rat at 10 mg/kg; conditions: in vivo; in short: as §1

AUC [1]	AUC [2]	bioavailability [3]	SMILES
161 ng·h/mL	141 ng·h/mL	4.4%	O=C(Nc1cc2cc[nH]c(=O)c2cc1Cl)C1CCNCC1
127 ng·h/mL	1780 ng·h/mL	70%	CN1CCC(C(=O)Nc2cc3cc[nH]c(=O)c3cc2Cl)CC1
119 ng·h/mL	338 ng·h/mL	20%	N[C@H]1CC[C@@H](C(=O)Nc2cc3cc[nH]c(=O)c3cc2Cl)CC1

Source: ChEMBL document CHEMBL1221307, “Substituted 2H-isoquinolin-1-ones as potent Rho-kinase inhibitors: part 2, optimization for blood pressure reduction in spontaneously hypertensive rats” (Bioorg Med Chem Lett, 2010)
